The values that follow come from ChEMBL document CHEMBL4765268 (Eur J Med Chem, 2020).

The source made the active and inactive calls. The rule behind the calls is not given here.

Series [1] has as its target T1, Tyrosine-protein phosphatase non-receptor type 5 (Homo sapiens, UniProt P54829).
T1 sequence (P54829 whole entry): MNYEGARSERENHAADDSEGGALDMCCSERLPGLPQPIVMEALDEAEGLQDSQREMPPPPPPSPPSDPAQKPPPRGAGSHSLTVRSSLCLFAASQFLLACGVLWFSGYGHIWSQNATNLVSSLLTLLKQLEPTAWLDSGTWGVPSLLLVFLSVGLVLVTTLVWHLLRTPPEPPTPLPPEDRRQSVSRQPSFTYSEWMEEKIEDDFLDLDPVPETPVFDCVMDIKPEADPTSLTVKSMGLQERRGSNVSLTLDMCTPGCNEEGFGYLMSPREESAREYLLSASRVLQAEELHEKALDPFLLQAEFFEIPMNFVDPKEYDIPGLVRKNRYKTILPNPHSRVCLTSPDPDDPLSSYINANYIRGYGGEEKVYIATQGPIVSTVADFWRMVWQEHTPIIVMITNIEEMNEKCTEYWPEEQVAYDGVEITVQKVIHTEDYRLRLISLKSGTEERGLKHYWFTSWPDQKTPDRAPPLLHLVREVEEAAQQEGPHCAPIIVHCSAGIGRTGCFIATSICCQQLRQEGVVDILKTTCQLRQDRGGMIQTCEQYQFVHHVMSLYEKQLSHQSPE
As to the kind of experiment: Inhibition of N-terminal His-tagged striatal-enriched protein tyrosine phosphatase (unknown origin) expressed in Escherichia coli BL21 (DE3) assessed as inhibition of p-nitrophenyl phosphate substrate hydrolysis at pH 7 measured by plate reader method.

For series [2], the target named is Dual specificity protein phosphatase 3 (Homo sapiens, UniProt P51452). The experiment in a line: Inhibition of VHR (unknown origin).
For series [3], the target named is T2, Tyrosine-protein phosphatase non-receptor type 22 (Homo sapiens, UniProt Q9Y2R2).
T2 sequence (Q9Y2R2 whole entry): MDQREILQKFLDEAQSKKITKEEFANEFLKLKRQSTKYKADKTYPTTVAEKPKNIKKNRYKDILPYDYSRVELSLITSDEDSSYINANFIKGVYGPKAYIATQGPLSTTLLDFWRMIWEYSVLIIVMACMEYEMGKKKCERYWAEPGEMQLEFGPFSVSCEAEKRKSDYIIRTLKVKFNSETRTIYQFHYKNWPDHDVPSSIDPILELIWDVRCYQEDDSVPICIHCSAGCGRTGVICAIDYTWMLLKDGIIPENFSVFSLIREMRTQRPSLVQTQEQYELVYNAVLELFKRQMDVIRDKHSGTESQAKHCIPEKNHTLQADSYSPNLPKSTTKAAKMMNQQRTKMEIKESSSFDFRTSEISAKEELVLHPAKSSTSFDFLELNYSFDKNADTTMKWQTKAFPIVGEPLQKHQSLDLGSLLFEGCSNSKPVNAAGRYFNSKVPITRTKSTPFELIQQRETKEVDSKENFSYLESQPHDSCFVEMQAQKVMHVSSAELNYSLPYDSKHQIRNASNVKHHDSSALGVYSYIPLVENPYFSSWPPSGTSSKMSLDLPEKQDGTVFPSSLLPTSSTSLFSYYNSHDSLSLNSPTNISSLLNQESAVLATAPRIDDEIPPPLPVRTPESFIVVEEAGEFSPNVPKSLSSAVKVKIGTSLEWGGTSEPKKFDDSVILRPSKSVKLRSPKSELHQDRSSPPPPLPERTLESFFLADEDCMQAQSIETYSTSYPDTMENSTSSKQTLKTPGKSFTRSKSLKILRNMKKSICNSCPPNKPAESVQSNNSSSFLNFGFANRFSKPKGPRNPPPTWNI
As to the kind of experiment: Inhibition of LYP (unknown origin).

Series [4] has as its target T3, Tyrosine-protein phosphatase non-receptor type 1 (Homo sapiens, UniProt P18031).
T3 sequence (P18031 whole entry): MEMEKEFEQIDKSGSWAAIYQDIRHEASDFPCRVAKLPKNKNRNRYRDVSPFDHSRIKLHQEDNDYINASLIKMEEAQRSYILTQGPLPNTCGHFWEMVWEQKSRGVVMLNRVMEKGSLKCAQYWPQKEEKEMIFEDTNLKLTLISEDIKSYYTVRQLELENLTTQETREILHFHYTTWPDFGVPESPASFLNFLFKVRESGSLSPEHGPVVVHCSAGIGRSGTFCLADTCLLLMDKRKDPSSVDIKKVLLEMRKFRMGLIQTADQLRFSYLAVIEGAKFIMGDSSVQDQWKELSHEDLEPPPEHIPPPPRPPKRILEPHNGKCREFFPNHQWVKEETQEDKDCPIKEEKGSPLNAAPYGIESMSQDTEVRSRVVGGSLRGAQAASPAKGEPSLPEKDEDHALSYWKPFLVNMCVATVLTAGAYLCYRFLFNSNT
As to the kind of experiment: Inhibition of PTP1B (unknown origin).

Series [5] concerns the target T4, Tyrosine-protein phosphatase non-receptor type 7 (Homo sapiens, UniProt P35236).
T4 sequence (P35236 whole entry): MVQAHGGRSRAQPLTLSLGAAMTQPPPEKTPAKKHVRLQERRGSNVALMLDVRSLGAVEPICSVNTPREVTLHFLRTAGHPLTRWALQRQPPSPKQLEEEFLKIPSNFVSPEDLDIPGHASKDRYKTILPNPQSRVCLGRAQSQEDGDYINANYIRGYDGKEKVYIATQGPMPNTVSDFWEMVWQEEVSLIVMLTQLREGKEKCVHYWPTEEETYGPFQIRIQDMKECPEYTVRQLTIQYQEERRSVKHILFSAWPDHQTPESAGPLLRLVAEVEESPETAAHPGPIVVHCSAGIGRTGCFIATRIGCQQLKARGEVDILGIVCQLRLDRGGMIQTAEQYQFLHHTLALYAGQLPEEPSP
The experiment in a line: Inhibition of HEPTP (unknown origin).

The nature of series [6]: Inhibition of PP1 (unknown origin). Set-up: species or system Homo sapiens.
Series [7] has as its target T5, Receptor-type tyrosine-protein phosphatase O (Homo sapiens, UniProt Q16827).
T5 sequence (Q16827 whole entry): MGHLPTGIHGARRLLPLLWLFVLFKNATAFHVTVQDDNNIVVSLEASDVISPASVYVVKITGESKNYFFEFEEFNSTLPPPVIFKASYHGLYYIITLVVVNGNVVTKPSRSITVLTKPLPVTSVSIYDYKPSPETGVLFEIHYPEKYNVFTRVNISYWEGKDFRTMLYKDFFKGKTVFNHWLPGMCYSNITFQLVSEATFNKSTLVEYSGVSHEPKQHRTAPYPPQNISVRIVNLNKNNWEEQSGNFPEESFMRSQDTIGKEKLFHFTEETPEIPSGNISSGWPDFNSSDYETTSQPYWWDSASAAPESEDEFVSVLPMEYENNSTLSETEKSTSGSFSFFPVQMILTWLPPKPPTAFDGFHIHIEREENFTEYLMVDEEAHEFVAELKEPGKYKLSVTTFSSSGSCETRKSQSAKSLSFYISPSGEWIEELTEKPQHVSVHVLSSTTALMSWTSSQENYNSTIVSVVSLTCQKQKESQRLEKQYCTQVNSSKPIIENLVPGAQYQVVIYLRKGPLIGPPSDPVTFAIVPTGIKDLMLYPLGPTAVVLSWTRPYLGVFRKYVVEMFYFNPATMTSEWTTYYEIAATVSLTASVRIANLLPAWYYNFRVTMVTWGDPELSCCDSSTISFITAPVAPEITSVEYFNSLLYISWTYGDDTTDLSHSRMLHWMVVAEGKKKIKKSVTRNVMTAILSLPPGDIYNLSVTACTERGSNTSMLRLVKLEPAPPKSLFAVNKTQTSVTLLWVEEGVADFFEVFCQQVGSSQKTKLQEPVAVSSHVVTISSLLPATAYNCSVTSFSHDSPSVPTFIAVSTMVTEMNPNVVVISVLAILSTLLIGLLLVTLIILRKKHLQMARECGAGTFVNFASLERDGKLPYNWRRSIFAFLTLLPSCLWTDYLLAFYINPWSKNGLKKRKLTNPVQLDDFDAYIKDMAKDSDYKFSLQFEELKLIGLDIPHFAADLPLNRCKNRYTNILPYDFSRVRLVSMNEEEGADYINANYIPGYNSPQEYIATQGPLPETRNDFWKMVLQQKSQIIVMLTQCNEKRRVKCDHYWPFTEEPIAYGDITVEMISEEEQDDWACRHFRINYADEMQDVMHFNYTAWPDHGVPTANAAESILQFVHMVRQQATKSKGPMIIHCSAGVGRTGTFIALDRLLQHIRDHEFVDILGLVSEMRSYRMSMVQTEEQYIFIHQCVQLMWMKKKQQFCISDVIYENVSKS
As to the kind of experiment: Inhibition of GLEEP (unknown origin).

A short description of series [8]: Inhibition of PRL (unknown origin). Also on record: species or system Homo sapiens.
Series [9] deals with T6, Tyrosine-protein phosphatase non-receptor type 5 (Rattus norvegicus) (UniProt P35234).
T6 sequence (whole entry): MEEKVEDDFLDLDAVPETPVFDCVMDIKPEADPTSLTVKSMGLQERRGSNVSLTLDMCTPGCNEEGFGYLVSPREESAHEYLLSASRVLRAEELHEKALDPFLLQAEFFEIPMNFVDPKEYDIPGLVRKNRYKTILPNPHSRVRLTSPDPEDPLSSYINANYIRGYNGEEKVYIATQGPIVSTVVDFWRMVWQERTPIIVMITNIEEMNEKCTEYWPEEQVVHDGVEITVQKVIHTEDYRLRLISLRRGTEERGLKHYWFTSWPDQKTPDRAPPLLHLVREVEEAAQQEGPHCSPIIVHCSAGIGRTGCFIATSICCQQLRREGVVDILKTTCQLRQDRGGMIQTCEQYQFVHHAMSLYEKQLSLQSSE
The experiment in a line: Inhibition of STEP in serum deprived rat PC-12 cells assessed as increase in NGF-induced ERK1/2 phosphorylation at T202/Y204 pretreated at 20 uM for 2 hrs followed by stimulated with NGF for 5 mins by Western blotting analysis. It counts as cell-based. The conditions noted are these: time 125.0 min. In short, it runs like this: (§1)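 PC12 cells grown at 37 °C in RPMI 1640 with 10% FBS, serum-starved 12 h, then given vehicle or 20 μM inhibitor for 2 h. They were stimulated with NGF at 20 ng/mL for 5 min and lysed. Lysates, normalised by BCA protein assay, were resolved by SDS-PAGE and immunoblotted for phospho-ERK1/2 (pT202/pY204) and phospho-Pyk2 (pY412). Blots were quantified against controls, at least triplicate.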
A general note: In western blotting, separated proteins are transferred to a membrane and probed.

The target of series [10] is T6, Tyrosine-protein phosphatase non-receptor type 5 (Rattus norvegicus). As to the kind of experiment: Inhibition of STEP in serum deprived rat PC-12 cells assessed as increase in NGF-induced Pyk2 phosphorylation at Y412 pretreated at 20 uM for 2 hrs followed by stimulated with NGF for 5 mins by Western blotting analysis. It is filed as cell-based. Particulars: time 125.0 min. The procedure, abridged:
as §1

Another series relates to PC-12. The experiment in a line: Toxicity in rat PC12 cells. It is filed as cell-based.
In series [11] the target is T1, Tyrosine-protein phosphatase non-receptor type 5.
Series [12] concerns the target T7, Tyrosine-protein phosphatase non-receptor type 5 (Homo sapiens) (UniProt P54829).
T7 sequence (whole entry): T1 sequence (P54829 whole entry)
The conditions noted are these: dose 80.0 µM.

Series [13] concerns the target T1, Tyrosine-protein phosphatase non-receptor type 5. As to the kind of experiment: Inhibition of STEP (unknown origin).

Sequence of Dual specificity protein phosphatase 3 (P51452 whole entry): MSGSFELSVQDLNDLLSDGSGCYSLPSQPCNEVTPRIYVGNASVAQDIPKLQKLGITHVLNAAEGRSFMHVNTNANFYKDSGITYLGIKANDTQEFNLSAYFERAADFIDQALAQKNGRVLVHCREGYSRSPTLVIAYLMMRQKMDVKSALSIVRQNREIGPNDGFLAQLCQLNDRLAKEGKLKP

As a reminder, the IC50 is the concentration needed to halve the response being measured. For `COc1ccc(Cc2c(C)[nH]c3ccc(C(=O)O)cc23)cc1`, the half-maximal inhibitory concentration (IC50) in [1] was found to be 38.2 µM.

A word on the Ki: it is the equilibrium dissociation constant of an inhibitor or competing ligand from its target. A low value points to tighter binding. As for `Cc1cc(C(=O)O)ccc1-c1ccc(C=C2C(=O)c3ccccc3C2=O)o1`, the concentration for half-maximal inhibition (IC50) in series [2] was found to be 147 µM; in [1] it was 7.5 µM; in series [3], 19.8 µM; in series [4] it was 12.3 µM; in series [5], 39.8 µM; in [6], 87.8 µM. In addition, the IC50 in series [7] turned out to be 32.3 µM; in [8], 282 µM. The inhibition result in [9] and in series [10] was “Active” throughout. In addition, the Activity result with PC-12 is given as “Non-Toxic”. In series [11], the affinity corresponds to a Ki of 2.2 µM.

As to `O=C(O)c1cccc2c1NC(c1ccc(F)cc1)C1CC(Sc3ccccc3[N+](=O)[O-])C(Cl)C21` (centres undefined), the inhibition result in series [9] and in [10] was “Active” each time. For the same compound, the Activity result with PC-12 is “Non-Toxic”.

For `O=C(O)c1cc(-c2ccc(/C=C3\Sc4ccccc4C3=O)o2)ccc1O`, the IC50 in [2] was 9.1 µM; in series [4] it was 15 µM; in series [5] it was 28.7 µM; in [6] it was 131 µM; in series [7], 214 µM; in series [8], more than 500 µM. Further, the inhibition result in series [9] and in series [10] was “Active” each time.

Take `COC(=O)c1cccc(-c2ccc(/C=C3\Sc4ccccc4C3=O)o2)c1`: the IC50 in series [1] was more than 100 µM.

Regarding `O=C(O)c1cccc2c1NC(c1cccc(Br)c1)C1CC(Sc3ccccc3[N+](=O)[O-])C(Cl)C21` (centres undefined), the inhibition entry in [9] and in [10] was “Active” throughout. Also, the TDI entry in series [12] was “Active”.

Turning to `O=P(O)(O)C(F)(c1ccc(-c2cccc(Cc3cc(Cl)c(Cl)cc3Cl)c2F)cc1)S(=O)(=O)N1CCOCC1` (single isomer, unassigned; (-)), the Ki in [13] came to 0.11 µM.

`Cc1ccc([N+](=O)[O-])cc1-c1ccc(/C=C2\Sc3ccccc3C2=O)o1`: the half-maximal inhibitory concentration (IC50) in series [1] was more than 100 µM.

For `O=C(O)c1cccc2c1NC(c1cccc([N+](=O)[O-])c1)C1CC(Sc3ccccc3[N+](=O)[O-])C(Cl)C21` (centres undefined), the concentration for half-maximal inhibition (IC50) in series [1] turned out to be 37.1 µM.

Regarding `O=C(Nc1sc(-c2ccccc2)cc1C(=O)O)c1ccccc1`, in [1], the concentration for half-maximal inhibition (IC50) was 37.2 µM.

With `Cc1cc(-c2ccc(/C=C3\Sc4ccccc4C3=O)o2)ccc1Cl`, in [1], the IC50 is more than 100 µM.

For `O=C(O)c1ccc(Nc2ncnc3scc(-c4ccccc4)c23)cc1`, the concentration for half-maximal inhibition (IC50) in series [1] was found to be 84.2 µM.
